Here are results for two molecules from ChEMBL document CHEMBL1136852, “Isolation and structure elucidation of parnafungins C and D, isoxazolidinone-containing antifungal natural products” (2009).

What all share (assay type): functional
Assay [1] has as its system Candida albicans. The assay can be described thus: Antifungal activity against Candida albicans MY2323 expressing single copy of CLP1 gene. In a few lines:
(§1)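 Wild-type C. albicans was tested alongside two heterozygote strains, each carrying a single copy of CLP1 or YSH1, to compare mechanism of action. The read-out was MIC.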

The subject of the next assay is Nakaseomyces glabratus. The experiment in a line: Antifungal activity against Candida glabrata ATCC 90030. An outline of the steps:
(§2)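 MIC was determined in Sabouraud dextrose medium.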

The test system of the next assay is Clavispora lusitaniae. The assay can be described thus: Antifungal activity against Candida lusitaniae ATCC 34449. An outline of the steps:
as §2

In the next assay the test system is Candida parapsilosis. The assay can be described thus: Antifungal activity against Candida parapsilosis 22019. To be noted: Lodderomyces parapsilosis. An outline of the steps: as §2
For assay [2], the system named is Candida albicans. The assay can be described thus: Antifungal activity against Candida albicans MY2323 expressing single copy of YSH1 gene. In a few lines:
as §1

Another assay concerns Candida tropicalis. The assay can be described thus: Antifungal activity against Candida Candida tropicalis ATCC 750. An outline of the steps:
as §2

Assay [3] deals with Candida albicans. The experiment in a line: Antifungal activity against Candida albicans MY2323. In a few lines:
as §1

The next assay relates to Pichia kudriavzevii. The experiment in a line: Antifungal activity against Candida krusei ATCC 6258. An outline of the steps: as §2

Structures are written as SMILES. ≈ marks a conversion by molar mass, not a printed value. Bounds are passed on as bounds.

Take `COC(=O)[C@]12Oc3cc4c(c(OC)c3C(=O)C1=C(O)CC[C@@H]2O)-c1cccc2c(=O)on(c12)C4` [PARNAFUNGIN A]: the MIC – broadly, the lowest concentration found to suppress growth – against Candida albicans [1] was 0.03 µg/mL (≈ 0.0645 µM); in the assay with Nakaseomyces glabratus, over 10 µg/mL; with Clavispora lusitaniae, 0.16 µg/mL (≈ 0.344 µM); with Candida parapsilosis it was over 10 µg/mL; in the assay with Candida albicans [2], 0.03 µg/mL (≈ 0.0645 µM); against Candida tropicalis, 2.5 µg/mL (≈ 5.37 µM). The MIC in the assay on Candida albicans [3] came out at 2 µg/mL (≈ 4.3 µM); against Pichia kudriavzevii, 0.08 µg/mL (≈ 0.172 µM).

Turning to `COC(=O)[C@]12Oc3cc4c(c(OC)c3C(=O)C1=C(O)[C@@H]1O[C@@H]1[C@@H]2O)-c1cccc2c(=O)on(c12)C4` [PARNAFUNGIN D], the MIC came to 0.004 µg/mL (≈ 0.00834 µM) with Candida albicans [1]; 5 µg/mL (≈ 10.4 µM) in the assay with Nakaseomyces glabratus; 0.16 µg/mL (≈ 0.334 µM) against Clavispora lusitaniae; 2.5 µg/mL (≈ 5.21 µM) in the assay with Candida parapsilosis; 0.004 µg/mL (≈ 0.00834 µM) with Candida albicans [2]; 0.6 µg/mL (≈ 1.25 µM) against Candida tropicalis. The MIC in the assay on Candida albicans [3] and in the assay with Pichia kudriavzevii was 0.016 µg/mL (≈ 0.0334 µM) each time.
